In ChEMBL document CHEMBL1126156, “Multivariate analysis by the minimum spanning tree method of the structural determinants of diphenylethylenes and triphenylacrylonitriles implicated in estrogen receptor binding, protein kinase C activity, and MCF7 cell proliferation” (J Med Chem, 1992):

Assays:
[1] = target: T1, Protein kinase C, PKC; classical (Rattus norvegicus) (UniProt P05696+P68403+P63319); assay: The percent stimulation or inhibition of protein kinase C III activity was determined for phosphatidylserine (PS) and diolein(PS+DO) in the presence of [Ca2+]; format: protein assay; parameters: concentration or dose not given beside the values; conditions: values are per cent of control
How it was run: (§1)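 Type III (α) PKC purified from rat brain soluble fraction, assayed with calf thymus H1 histone, 0.1 mM Ca2+, 5 mM magnesium acetate, 10 μM [32P]ATP, 2 μg/mL phosphatidylserine plus 0.2 μg/mL diolein. Compounds mostly at 10⁻⁴ M; activity expressed as percent of control.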

MCF7S [2] = assay: Cytostatic activity against MCF-7 cell proliferation; format: functional, Homo sapiens
How it was run: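 MCF7 (ER-positive) human breast cancer cells grown in 24-well plates in phenol red-free medium with 5% dextran-coated charcoal, with 10⁻⁶ M E₂ added. Cells exposed to compound for 6 days, then DNA measured and expressed as percent of E₂-alone DNA. Triplicate wells per experiment; values are means of two experiments.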

MCF7S [3] = assay: Agonistic activity in MCF-7 cell proliferation.; format: functional, Homo sapiens
How it was run: (§2)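 MCF-7 cells grown in phenol red-free medium with 5% dextran-coated charcoal-treated serum, tested 10 pM to 1 μM. DNA content read after growth. Agonism expressed relative to the maximum response with E2 (=100%), whatever the concentration. EC50 (50% of maximum response) taken from two separate experiments.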

[4] = target: T1, Protein kinase C, PKC; classical (Rattus norvegicus); assay: Percent stimulation or inhibition of protein kinase C III activity for phosphatidylserine (PS) in the presence of [Ca2+].; format: protein assay; parameters: concentration or dose not given beside the values; conditions: values are per cent of control
How it was run: (§3)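 Purified type III (α) PKC from rat brain soluble fraction. Substrate calf thymus H1 histone with 0.1 mM Ca2+, 5 mM magnesium acetate, 10 μM [32P]ATP and 2 μg/mL phosphatidylserine, no diolein. Most compounds at 10⁻⁴ M, given as percent of control activity.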

Rattus norvegicus [5] = species on record: Rattus norvegicus; assay: Percent stimulation or inhibition of protein kinase C III activity for protamine sulfate in the presence of EGTA.; parameters: concentration or dose not given beside the values; conditions: values are per cent of control
How it was run: (§4)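 Rat brain type III (α) PKC, purified, with protamine sulfate as substrate and 0.5 mM EGTA in place of Ca2+, phosphatidylserine and diolein; 5 mM magnesium acetate, 10 μM [32P]ATP. Most compounds at 10⁻⁴ M; percent of control activity.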

MCF7S [6] = assay: (§5) Antagonist activity against MCF-7 cell proliferation; format: functional, Homo sapiens
How it was run: (§6)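 Phenol red-free MCF-7 cultures with 5% dextran-coated charcoal-treated serum, stimulated by 0.1 nM E2. Proliferation read as DNA content after 8 days relative to E2 alone. Percent antagonism is the inhibition at 10⁻⁶ M test compound versus 10⁻¹⁰ M E2. IC50 (50% of maximum response) from two separate experiments.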

BT-20 [7] = assay: (§7) Cytotoxic effect on ER-negative BT20 cell proliferation; format: functional, Homo sapiens; parameters: concentration or dose not given beside the values
How it was run: (§8)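 ER-negative BT20 cells, no E2, test compound at 3–10 μM for 6 days. DNA read as percent of untreated control. IC30 is the concentration inhibiting growth by 30%; percent inhibition taken at 10⁻⁵ M. Means of two experiments, triplicate wells.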

MCF7S [8] = assay: Cytotoxic effect on MCF-7 cell proliferation; format: functional; conditions: Homo sapiens
How it was run: (§9)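 MCF-7 cells in phenol red-free charcoal-treated medium given 10⁻⁶ M E2 plus test compound (3–10 μM), 6 days of growth. DNA expressed as percent of E2-treated cells. IC30 is the concentration giving 30% inhibition. Percent inhibition taken at 10⁻⁵ M, or at 10⁻⁶ M in a second series. Means of two experiments.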

MCF7S [9] = assay: Cytostatic activity against MCF-7 cell proliferation.; format: functional, Homo sapiens; parameters: concentration or dose not given beside the values; how it was run: as §9
BT-20 [10] = assay: as §7; format: functional; conditions: Homo sapiens; how it was run: as §8
MCF7S [11] = assay: Agonist activity against MCF-7 cell proliferation; format: functional, cell-based; conditions: Homo sapiens; how it was run: as §2
MCF7S [12] = assay: as §5; format: functional, cell-based; conditions: Homo sapiens; how it was run: as §6
[13] = target: Estrogen receptor (Bos taurus) (UniProt Q9XSB5+P49884); assay: Relative binding affinity for calf uterus estrogen receptor after 2 hr at 0 degree C; format: protein assay
How it was run: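 Calf uterus cytosol ER incubated 2 h at 0 °C with [6,7-3H]-17β-estradiol and competitor. RBA given relative to estradiol (=100%), mean of at least four determinations.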

[14] = target: T1, Protein kinase C, PKC; classical (Rattus norvegicus); assay: (§10) Percent stimulation or inhibition of protein kinase C with [Ca2+] for phosphatidylserine and diolein(PS+DO); format: protein assay; parameters: concentration or dose not given beside the values; conditions: values are per cent of control; how it was run: as §1
[15] = target: T1, Protein kinase C, PKC; classical (Rattus norvegicus); assay: as §10; format: protein assay; how it was run: as §1
[16] = target: T1, Protein kinase C, PKC; classical (Rattus norvegicus); assay: Percent stimulation or inhibition of protein kinase C with [Ca2+] for phosphatidylserine (PS); format: protein assay; conditions: values are per cent of control; how it was run: as §3
Rattus norvegicus [17] = species on record: Rattus norvegicus; assay: Percent stimulation or inhibition of protein kinase C with EGTA for protamine sulfate; conditions: concentration not given here; how it was run: as §4

| residual activity [1] | residual activity [4] | residual activity (Rattus norvegicus [5]) | EC50 (MCF7S [11]) | IC50 (MCF7S [12]) | RBA [13] | residual activity [14] | residual activity ([15]; values are per cent of control) | residual activity [16] | inhibition (Rattus norvegicus [17]) | inhibition ([15]; concentration not given here) | Structure (SMILES) | Inhibition (MCF7S [2]) | Agonism (MCF7S [3]) | Antagonism (MCF7S [6]) | Inhibition (BT-20 [7]) | IC30 (MCF7S [8]) | Inhibition (MCF7S [9]) | IC30 (BT-20 [10]) |
| --- | --- | --- | --- | --- | --- | --- | --- | --- | --- | --- | --- | --- | --- | --- | --- | --- | --- | --- |
| 86% | 118% | 78% | > 1000 nM | > 1000 nM | – | – | – | – | – | – | CC(C)CCOc1ccc(C(=C(C#N)c2ccccc2)c2ccc(OCCC(C)C)cc2)cc1 | – | 0% | 0% | 37% | > 10000 nM | 3% | 9000 nM |
| 8% | 18% | 85% | 0.84 nM | 325 nM | 0.03% | – | – | – | – | – | CC(C)N(CCOc1ccc(C(=C(C#N)c2ccccc2)c2ccc(OCCN(C(C)C)C(C)C)cc2)cc1)C(C)C | – | 29% | 79% | 89% | 2700 nM | 97% | 3200 nM |
| – | – | 88% | – | – | – | – | – | – | 88% | 57% | CN(C)c1ccc(C(=C(C#N)c2ccccc2)c2ccc(N(C)C)cc2)cc1 | – | 85% | – | – | – | 48% | – |

The remaining lines, values behind:

| Structure (SMILES) | residual activity [1] | residual activity [4] | residual activity (Rattus norvegicus [5]) | EC50 (MCF7S [11]) | IC50 (MCF7S [12]) | RBA [13] | residual activity [14] | residual activity ([15]; values are per cent of control) | residual activity [16] | inhibition (Rattus norvegicus [17]) | inhibition ([15]; concentration not given here) | Inhibition (MCF7S [2]) | Agonism (MCF7S [3]) | Antagonism (MCF7S [6]) | Inhibition (BT-20 [7]) | IC30 (MCF7S [8]) | Inhibition (MCF7S [9]) | IC30 (BT-20 [10]) |
| --- | --- | --- | --- | --- | --- | --- | --- | --- | --- | --- | --- | --- | --- | --- | --- | --- | --- | --- |
| CC/C(=C(/c1ccc(O)cc1)c1ccc(OCCN(C)C)cc1)c1ccccc1 | 14% | 32% | 100% | – | – | – | – | – | – | – | – | 74% | 61% | – | – | – | – | – |
| Cc1ccc(/C(=C(\C#N)c2ccc(O)cc2)c2ccc(O)cc2)cc1 | – | – | – | – | – | – | 68% | 68% | 88% | – | – | – | 73% | – | – | – | 54% | – |
| CCN(CC)CCOc1ccc(C(C#N)=C(c2ccc(O)cc2)c2ccc(O)cc2)cc1 | 0% | 7% | 105% | 0.8 nM | 200 nM | – | – | – | – | – | – | – | 45% | 50% | 50% | 6000 nM | 68% | 3000 nM |
